Experimental data reported in ChEMBL document CHEMBL1129508, “Betulinic acid derivatives: a new class of specific inhibitors of human immunodeficiency virus type 1 entry” (J Med Chem, 1996).

What was measured:
[1] = test system: Human immunodeficiency virus 1; test: Inhibitory activity tested against the HIV-1 in CEM cells; format: functional, organism-based; settings: Human immunodeficiency virus 1, CCRF-CEM
In short: (§1)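 HIV-1-induced cytopathicity in CEM 4 or MT-4 cell cultures was assessed by counting viable cells after MTT (3-(4,5-dimethylthiazol-2-yl)-2,5-diphenyltetrazolium bromide) staining. IC50 is the concentration that inhibits cytopathicity by 50%. For routine testing, the highest concentration was generally 3 µM, because solubility was limited above 10 µM.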

[2] = test system: Human immunodeficiency virus 1; test: Inhibitory activity tested against the HIV-1 in MT-4 cells; format: functional, organism-based; settings: Human immunodeficiency virus 1, MT4; in short: as §1

Structure (SMILES): C=C(C)[C@@H]1CC[C@]2(C(=O)NCCCCCCCC(=O)N(C)CC(=O)O)CC[C@]3(C)[C@H](CCC4[C@@]5(C)CC[C@H](O)C(C)(C)[C@@H]5CC[C@]43C)[C@@H]12 (stereo partly specified)
- IC50 [1]: 0.25 µM
- IC50 [2]: 0.333 µM

Structure (SMILES): C=C(C)[C@@H]1CC[C@]2(C(=O)NCCCCCCCCCCC(=O)O)CC[C@]3(C)[C@H](CCC4[C@@]5(C)CC[C@H](O)C(C)(C)[C@@H]5CC[C@]43C)[C@@H]12 (stereo partly specified)
- IC50 [1]: 0.23 µM
- IC50 [2]: 0.443 µM

Structure (SMILES): C=C(C)[C@@H]1CC[C@]2(C(=O)NCCCCCCCC(=O)NC(C)CC(=O)O)CC[C@]3(C)[C@H](CCC4[C@@]5(C)CC[C@H](O)C(C)(C)[C@@H]5CC[C@]43C)[C@@H]12 (stereo partly specified)
- IC50 [1]: 0.13 µM

Structure (SMILES): C=C(C)[C@@H]1CC[C@]2(C(=O)NCCCCCCCC(=O)NCC(C)C(=O)O)CC[C@]3(C)[C@H](CCC4[C@@]5(C)CC[C@H](O)C(C)(C)[C@@H]5CC[C@]43C)[C@@H]12 (stereo partly specified)
- IC50 [1]: 0.13 µM

Structure (SMILES): C=C(C)[C@@H]1CC[C@]2(C(=O)NCCCCCCCC(=O)N[C@@H](Cc3ccccc3)[C@@H](O)CC(=O)O)CC[C@]3(C)[C@H](CCC4[C@@]5(C)CC[C@H](O)C(C)(C)[C@@H]5CC[C@]43C)[C@@H]12 (stereo partly specified)
- IC50 [1]: 0.13 µM
- IC50 [2]: 0.033 µM

Structure (SMILES): C=C(C)[C@@H]1CC[C@]2(C(=O)NCCCCCCCC(=O)N[C@@H](CCCCN)C(=O)O)CC[C@]3(C)[C@H](CCC4[C@@]5(C)CC[C@H](O)C(C)(C)[C@@H]5CC[C@]43C)[C@@H]12 (stereo partly specified)
- IC50 [1]: 10 µM

Structure (SMILES): C=C(C)[C@@H]1CC[C@]2(C(=O)NCCCCCCCCCC(=O)O)CC[C@]3(C)[C@H](CCC4[C@@]5(C)CC[C@H](O)C(C)(C)[C@@H]5CC[C@]43C)[C@@H]12 (stereo partly specified)
- IC50 [1]: 0.6 µM
- IC50 [2]: 0.42 µM

Structure (SMILES): C=C(C)[C@@H]1CC[C@]2(C(=O)NCCCCCCCC(=O)N[C@@H](C)C(=O)O)CC[C@]3(C)[C@H](CCC4[C@@]5(C)CC[C@H](O)C(C)(C)[C@@H]5CC[C@]43C)[C@@H]12 (stereo partly specified)
- IC50 [1]: 0.092 µM
- IC50 [2]: 0.062 µM

Structure (SMILES): C=C(C)[C@@H]1CC[C@]2(C(=O)NCCCCCCCC(=O)N[C@@H](Cc3ccccc3)C(=O)O)CC[C@]3(C)[C@H](CCC4[C@@]5(C)CC[C@H](O)C(C)(C)[C@@H]5CC[C@]43C)[C@@H]12 (stereo partly specified)
- IC50 [1]: 2 µM

Structure (SMILES): C=C(C)[C@@H]1CC[C@]2(C(=O)NCCCCCCCC(=O)NCCCC(=O)O)CC[C@]3(C)[C@H](CCC4[C@@]5(C)CC[C@H](O)C(C)(C)[C@@H]5CC[C@]43C)[C@@H]12 (stereo partly specified)
- IC50 [1]: 0.044 µM
- IC50 [2]: 0.129 µM

Structure (SMILES): C=C(C)[C@@H]1CC[C@]2(C(=O)NCCCCCCCC(=O)N[C@@H](CO)C(=O)O)CC[C@]3(C)[C@H](CCC4[C@@]5(C)CC[C@H](O)C(C)(C)[C@@H]5CC[C@]43C)[C@@H]12 (stereo partly specified)
- IC50 [1]: 0.25 µM
- IC50 [2]: 0.25 µM

Structure (SMILES): C=C(C)[C@@H]1CC[C@]2(C(=O)NCCCCCCCC(=O)N[C@@H](CC(C)C)[C@@H](O)CC(=O)O)CC[C@]3(C)[C@H](CCC4[C@@]5(C)CC[C@H](O)C(C)(C)[C@@H]5CC[C@]43C)[C@@H]12 (stereo partly specified)
- IC50 [1]: 0.05 µM
- IC50 [2]: 0.04 µM

Structure (SMILES): C=C(C)[C@@H]1CC[C@]2(C(=O)NCCCCCCCC(=O)N[C@@H](CC(N)=O)C(=O)O)CC[C@]3(C)[C@H](CCC4[C@@]5(C)CC[C@H](O)C(C)(C)[C@@H]5CC[C@]43C)[C@@H]12 (stereo partly specified)
- IC50 [1]: 0.95 µM

Structure (SMILES): C=C(C)[C@@H]1CC[C@]2(C(=O)NCCCCCCCNC(=O)c3ccccc3C(=O)O)CC[C@]3(C)[C@H](CCC4[C@@]5(C)CC[C@H](O)C(C)(C)[C@@H]5CC[C@]43C)[C@@H]12 (stereo partly specified)
- IC50 [1]: 1.8 µM

Structure (SMILES): C=C(C)[C@@H]1CC[C@]2(C(=O)NCCCCCCCC(=O)NC(CC(=O)O)C(F)(F)F)CC[C@]3(C)[C@H](CCC4[C@@]5(C)CC[C@H](O)C(C)(C)[C@@H]5CC[C@]43C)[C@@H]12 (stereo partly specified)
- IC50 [1]: 0.155 µM

Structure (SMILES): C=C(C)[C@@H]1CC[C@]2(C(=O)NCCCCCCCC(=O)N[C@@H](CC(=O)O)C(=O)O)CC[C@]3(C)[C@H](CCC4[C@@]5(C)CC[C@H](O)C(C)(C)[C@@H]5CC[C@]43C)[C@@H]12 (stereo partly specified)
- IC50 [1]: 18 µM

Structure (SMILES): C=C(C)[C@@H]1CC[C@]2(C(=O)NCCCCCCCC(=O)Nc3ccc(C(=O)O)cc3)CC[C@]3(C)[C@H](CCC4[C@@]5(C)CC[C@H](O)C(C)(C)[C@@H]5CC[C@]43C)[C@@H]12 (stereo partly specified)
- IC50 [1]: 0.07 µM
- IC50 [2]: 0.026 µM

Structure (SMILES): C=C(C)[C@@H]1CC[C@]2(C(=O)NCCCCCCCNC(=O)c3ccc(C(=O)O)cc3)CC[C@]3(C)[C@H](CCC4[C@@]5(C)CC[C@H](O)C(C)(C)[C@@H]5CC[C@]43C)[C@@H]12 (stereo partly specified)
- IC50 [1]: 0.11 µM
- IC50 [2]: 0.022 µM

Structure (SMILES): C=C(C)[C@@H]1CC[C@]2(C(=O)NCCCCCCCC(=O)O)CC[C@]3(C)[C@H](CCC4[C@@]5(C)CC[C@H](O)C(C)(C)[C@@H]5CC[C@]43C)[C@@H]12 (stereo partly specified)
- IC50 [1]: 0.75 µM
- IC50 [2]: 0.465 µM

Structure (SMILES): C=C(C)[C@@H]1CC[C@]2(C(=O)NCCCCCCCC(=O)N3CCC[C@H]3C(=O)O)CC[C@]3(C)[C@H](CCC4[C@@]5(C)CC[C@H](O)C(C)(C)[C@@H]5CC[C@]43C)[C@@H]12 (stereo partly specified)
- IC50 [1]: 0.64 µM
- IC50 [2]: 0.058 µM

Structure (SMILES): C=C(C)[C@@H]1CC[C@]2(C(=O)NCCCCCCCC(=O)N[C@H](CO)C(=O)O)CC[C@]3(C)[C@H](CCC4[C@@]5(C)CC[C@H](O)C(C)(C)[C@@H]5CC[C@]43C)[C@@H]12 (stereo partly specified)
- IC50 [1]: 1.9 µM

Structure (SMILES): C=C(C)[C@@H]1CC[C@]2(C(=O)NCCCCCCCC(=O)NCCCCC(=O)O)CC[C@]3(C)[C@H](CCC4[C@@]5(C)CC[C@H](O)C(C)(C)[C@@H]5CC[C@]43C)[C@@H]12 (stereo partly specified)
- IC50 [1]: 0.061 µM

Structure (SMILES): C=C(C)[C@@H]1CC[C@]2(C(=O)NCCCCCCCCCCCC(=O)O)CC[C@]3(C)[C@H](CCC4[C@@]5(C)CC[C@H](O)C(C)(C)[C@@H]5CC[C@]43C)[C@@H]12 (stereo partly specified)
- IC50 [1]: 0.55 µM
- IC50 [2]: 0.25 µM

Structure (SMILES): C=C(C)[C@@H]1CC[C@]2(C(=O)NCCCCCCCC(=O)N3CCCC(C(=O)O)C3)CC[C@]3(C)[C@H](CCC4[C@@]5(C)CC[C@H](O)C(C)(C)[C@@H]5CC[C@]43C)[C@@H]12 (stereo partly specified)
- IC50 [1]: 0.185 µM

Structure (SMILES): C=C(C)[C@@H]1CC[C@]2(C(=O)NCCCCCCCNC(=O)CC(=O)O)CC[C@]3(C)[C@H](CCC4[C@@]5(C)CC[C@H](O)C(C)(C)[C@@H]5CC[C@]43C)[C@@H]12 (stereo partly specified)
- IC50 [1]: 0.05 µM
- IC50 [2]: 0.034 µM

Structure (SMILES): C=C(C)[C@@H]1CC[C@]2(C(=O)NCCCCCCCC(=O)N[C@H](CCC(=O)O)CC(C)C)CC[C@]3(C)[C@H](CCC4[C@@]5(C)CC[C@H](O)C(C)(C)[C@@H]5CC[C@]43C)[C@@H]12 (stereo partly specified)
- IC50 [1]: 0.052 µM
- IC50 [2]: 0.085 µM

Structure (SMILES): C=C(C)[C@@H]1CC[C@]2(C(=O)NCCCCCCCC(=O)N[C@@H](CC(C)C)[C@H](O)CC(=O)O)CC[C@]3(C)[C@H](CCC4[C@@]5(C)CC[C@H](O)C(C)(C)[C@@H]5CC[C@]43C)[C@@H]12 (stereo partly specified)
- IC50 [1]: 0.05 µM
- IC50 [2]: 0.044 µM

Structure (SMILES): C=C(C)[C@@H]1CC[C@]2(C(=O)NCCCCCCCC(=O)NC(F)CC(=O)O)CC[C@]3(C)[C@H](CCC4[C@@]5(C)CC[C@H](O)C(C)(C)[C@@H]5CC[C@]43C)[C@@H]12 (stereo partly specified)
- IC50 [1]: 0.095 µM

Structure (SMILES): C=C(C)[C@@H]1CC[C@]2(C(=O)NCCCCCCCC(=O)Nc3cccc(C(=O)O)c3)CC[C@]3(C)[C@H](CCC4[C@@]5(C)CC[C@H](O)C(C)(C)[C@@H]5CC[C@]43C)[C@@H]12 (stereo partly specified)
- IC50 [1]: 0.08 µM

Structure (SMILES): C=C(C)[C@@H]1CC[C@]2(C(=O)NCCCCCCCNC(=O)CCCC(=O)O)CC[C@]3(C)[C@H](CCC4[C@@]5(C)CC[C@H](O)C(C)(C)[C@@H]5CC[C@]43C)[C@@H]12 (stereo partly specified)
- IC50 [1]: 0.02 µM
